Measured values gathered from unrelated publications.
Each line is one published result; the experiments were not run side by side.
Sample: plasma

C[C@H]1Oc2cc(cnc2N)-c2c(nn(C)c2C#N)CN(C)C(=O)c2ccc(F)cc21 has an AUC(0-t) of 24800 ng·h/mL (male Sprague-Dawley rat; oral, 50 mg/kg, single dose).
The AUC(0-t) of COc1nc(-c2cccc(-c3ccccc3)c2C)ccc1CNCCNC(=O)CCCCCCCCCCC(=O)N1CCN(CCNC(=O)c2cc3c(=O)n4cccc(C)c4nc3n(CCc3cccs3)c2=N)CC1 is reported as 257 ng·h/mL (male Sprague-Dawley rat; oral, 40 mg/kg).
CCOc1c([C@H](C)n2nc(C)c3c(N)ncnc32)cc(Cl)c(F)c1[C@@H]1CNC(=O)C1 gave an AUC(0-t) of 4580 ng·h/mL (male Sprague-Dawley rat; oral, 2 mg/kg, single dose).
The AUC(0-t) of COc1ccc(-c2coc3cc(O)cc(O)c3c2=O)cc1 is reported as 637 ng·h/mL (rat; intravenous, 2 mg/kg).
O=C1CCC(N2Cc3cc(C4CCN(Cc5ccccc5)CC4)ccc3C2=O)C(=O)N1 (stereo not shown) has an AUC(0-t) of 336 ng·h/mL (male Sprague-Dawley rat; oral, 3 mg/kg).
CCCc1nc2c(C)cc(-c3nc4ccccc4n3C)cc2n1Cc1ccc(-c2ccccc2C(=O)O)cc1 gave an AUC(0-t) of 1940 ng·h/mL (male Sprague-Dawley rat; oral, 8 mg/kg, single dose).
For Cc1ccc2c(c1)C(=O)[C@]1(O)CCN(c3ccc4nc(C)ccc4c3)C1=N2.Cl, the AUC(0-t) was 20.4 µM·h (male rat; subcutaneous, 40 mg/kg, multiple doses, once daily).
CCCCC(=O)Nc1ccc(-c2ccc3ncn(CCC)c(=O)c3c2)cn1 gave an AUC(0-t) of 1200 ng·h/mL (male rat; oral, 10 mg/kg).
The AUC(0-t) of COc1ccc(N(Cc2csc(-c3ccccc3)n2)C(=O)CCCCCC(=O)NO)cc1 is reported as 18.4 ng·h/mL (female Sprague-Dawley rat; oral, 30 mg/kg).
CC(=O)O[C@@H]1CC[C@@]2(C)[C@@H](CC[C@]3(C)[C@@H]2C(=O)C=C2[C@@H]4[C@@H](C)[C@H](C)CC[C@]4(C)CC[C@]23C)[C@@]1(C)C(=O)O has an AUC(0-t) of 40900 ng·h/mL (female Wistar rat; oral, 1 mg/kg, single dose).
With Nc1ccn([C@@H]2O[C@H](CO)[C@@H](O)C2(F)F)c(=O)n1 the AUC(0-t) was 22900 ng·h/mL (male Sprague-Dawley rat; intraperitoneal, 5 mg/kg).
CONC(=O)c1cccc2c1cc(C)n2-c1nc2c(c(NCc3ccccc3)n1)CCCN2 gave an AUC(0-t) of 20.1 ng·h/mL (male Sprague-Dawley rat; intravenous, 1 mg/kg, single dose).
The AUC(0-t) of COc1cc(-c2cc(C(C)=O)n3ccccc23)c(OC)cc1Cn1ccnc1 is reported as 2150 ng·h/mL (male Sprague-Dawley rat; oral, 5 mg/kg).
For C=CC(=O)N1CCC([C@@H]2CCNc3c(C(N)=O)c(-c4ccc(Oc5ccccc5)cc4)nn32)CC1, the AUC(0-t) was 1450 ng·h/mL (Sprague-Dawley rat; oral, 16 mg/kg).
Cn1c(=O)c2[nH]cnc2n(C)c1=O has an AUC(0-t) of 53800 ng·h/mL (male Sprague-Dawley rat; intravenous, 22.5 mg/kg).
CCN(CC)Cc1ccc2cc(COC(=O)Nc3ccc(C(=O)NO)cc3)ccc2c1 has an AUC(0-t) of 8490 ng·h/mL (male Sprague-Dawley rat; oral, 10 mg/kg).
